Consider 39 molecules from ChEMBL document CHEMBL1914331, “N-O chemistry for antibiotics: discovery of N-alkyl-N-(pyridin-2-yl)hydroxylamine scaffolds as selective antibacterial agents using nitroso Diels-Alder and ene chemistry” (J Med Chem, 2011).

Series [1] has as its system MCF7. In words: Cytotoxicity against human MCF7 cells. The class given is cell-based.
Series [2] concerns Micrococcus luteus. In words: Antimicrobial activity against Micrococcus luteus ATCC 10240 after 24 hrs by Kirby-Bauer agar diffusion assay. The class given is functional. Summed up:
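Modified Kirby-Bauer well diffusion. Overnight LB cultures (18–24 h) were standardized in 0.9% saline to 0.5 McFarland and mixed into melted MHII agar at 47–50 °C, giving ~5×10³ CFU/mL. 9 mm wells received 50 µL of 2.0 mM compound in 10:1 MeOH:DMSO. Plates were incubated 24 h at 37 °C, then growth-inhibition zone diameter was measured (mm) by caliper.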
Background: A growth-free zone around the sample is the usual read-out of agar diffusion tests.

For series [3], the system named is PC-3. In words: Cytotoxicity against human PC3 cells. Type of series: cell-based.
Series [4] relates to HeLa. Description: Cytotoxicity against human HeLa cells. The class given is cell-based.

`CC(C)(C)OC(=O)NO`: the Activity entry in series [1], in series [3] and in series [4] was “Non-toxic” in each case. Further, the “diameter of the inhibition zone (DIZ)” value in series [2] was “<=14 mm”.
As for `O[C@@H]1C=CCC[C@H]1N(O)c1ccc(Br)cn1` (racemic), the Activity result in series [1], in series [3] and in series [4] was “Non-toxic” each time. Further, in series [2], the “diameter of the inhibition zone (DIZ)” value is above 14 mm.
As to `Cc1ccnc(N=O)c1`, the Activity result in series [1], in series [3] and in series [4] was “Non-toxic” in each case. For the same molecule, in series [2], the “diameter of the inhibition zone (DIZ)” value is given as “<=14 mm”.
For the molecule `O[C@@H]1C=C[C@@H](N(O)c2ccc(Br)cn2)C1` (racemic), the Activity result in series [1], in series [3] and in series [4] was “Non-toxic” throughout. Further, the “diameter of the inhibition zone (DIZ)” value in series [2] is on record as above 14 mm.
Take `O=Nc1ccc2ccccc2n1`: the Activity entry in series [1], in series [3] and in series [4] was “Non-toxic” in each case. The “diameter of the inhibition zone (DIZ)” value in series [2] was “<=14 mm”.
Regarding `COC1C=C[C@@H](N(O)c2ccc(Br)cn2)C1` (mixture of isomers), the Activity entry in series [1], in series [3] and in series [4] was “Non-toxic” each time. Also, in series [2], the “diameter of the inhibition zone (DIZ)” value was above 14 mm.
On to `CCCCCCN(OCc1ccc(OC)cc1)c1ccccn1`, for which the Activity entry in series [1], in series [3] and in series [4] was “Non-toxic” each time. Moreover, the “diameter of the inhibition zone (DIZ)” value in series [2] is given as “<=14 mm”.
As for `CC(C)O[C@@H]1C=CC[C@H]1N(O)c1ccc(Br)cn1` (racemic), the Activity result in series [1], in series [3] and in series [4] was “Non-toxic” in each case. In addition, the “diameter of the inhibition zone (DIZ)” value in series [2] was above 14 mm.
Take `C=C(C)C(C)N(O)C(=O)[C@H](C)NC(=O)OC(C)(C)C` (mixture of isomers): the Activity entry in series [1], in series [3] and in series [4] was “Non-toxic” throughout. Moreover, the “diameter of the inhibition zone (DIZ)” value in series [2] is “<=14 mm”.
For `CC(C)(C)OC1C=C[C@@H](N(O)c2ccc(Br)cn2)C1` (mixture of isomers), the Activity entry in series [1], in series [3] and in series [4] was “Non-toxic” in each case. In addition, the “diameter of the inhibition zone (DIZ)” value in series [2] is above 14 mm.
Turning to `Cc1cccc(N2OC3C=CC2C3)n1` (racemic), the Activity result in series [1], in series [3] and in series [4] was “Non-toxic” each time. In addition, in series [2], the “diameter of the inhibition zone (DIZ)” value is reported as “<=14 mm”.
With `Cc1cc(N=O)no1`, the Activity entry in series [1], in series [3] and in series [4] was “Non-toxic” in each case. In addition, the “diameter of the inhibition zone (DIZ)” value in series [2] was “<=14 mm”.
Take `O[C@H]1C=C[C@@H](N(O)c2ccc(Br)cn2)C1` (racemic): the Activity entry in series [1], in series [3] and in series [4] was “Non-toxic” throughout. The “diameter of the inhibition zone (DIZ)” value in series [2] is given as above 14 mm.
For the molecule `COc1ccc(CON(Cc2cccc(Oc3ccccc3)c2)c2ccccn2)cc1`, the Activity entry in series [1], in series [3] and in series [4] was “Non-toxic” each time. Further, the “diameter of the inhibition zone (DIZ)” value in series [2] is “<=14 mm”.
For `CC(C)(C)O[C@@H]1C=C[C@@H](N(O)C(=O)Cc2ccccc2)C1` (racemic), the Activity result in series [1], in series [3] and in series [4] was “Non-toxic” in each case. For the same molecule, in series [2], the “diameter of the inhibition zone (DIZ)” value is on record as “<=14 mm”.
Consider `CC(C)(C)O[C@@H]1C=C[C@@H](N(O)c2ccc(Br)cn2)CC1` (racemic), for which the Activity result in series [1], in series [3] and in series [4] was “Non-toxic” each time. In addition, the “diameter of the inhibition zone (DIZ)” value in series [2] is above 14 mm.
For the molecule `CO[C@@H]1C=CCC[C@H]1N(O)C(=O)Cc1ccccc1` (relative stereo), the Activity result in series [1], in series [3] and in series [4] was “Non-toxic” in each case. For the same molecule, the “diameter of the inhibition zone (DIZ)” value in series [2] was “<=14 mm”.
As for `Cc1cccc(N(O)[C@@H]2C=C[C@@H](OC(C)(C)C)CC2)n1` (racemic), the Activity result in series [1], in series [3] and in series [4] was “Non-toxic” throughout. The “diameter of the inhibition zone (DIZ)” value in series [2] is on record as above 14 mm.
Turning to `Brc1ccc(N2OC3C=CC2C3)nc1` (racemic), the Activity result in series [1], in series [3] and in series [4] was “Non-toxic” throughout. For the same molecule, in series [2], the “diameter of the inhibition zone (DIZ)” value is “<=14 mm”.
Consider `Cc1cc(N(O)[C@H]2CC=C[C@@H]2OC(C)(C)C)no1` (racemic), for which the Activity result in series [1], in series [3] and in series [4] was “Non-toxic” throughout. Moreover, the “diameter of the inhibition zone (DIZ)” value in series [2] is on record as above 14 mm.
As for `CO[C@@H]1C=C[C@@H](N(O)C(=O)Cc2ccccc2)C1` (racemic), the Activity entry in series [1], in series [3] and in series [4] was “Non-toxic” each time. Also, the “diameter of the inhibition zone (DIZ)” value in series [2] was “<=14 mm”.
Regarding `COc1ccc(CON(Cc2ccccc2)c2cccnc2)cc1`, the Activity result in series [1], in series [3] and in series [4] was “Non-toxic” in each case.
As to `O=C(c1ccccc1)N1OC2C=CC21` (racemic), the Activity result in series [1], in series [3] and in series [4] was “Non-toxic” in each case. Moreover, in series [2], the “diameter of the inhibition zone (DIZ)” value is on record as “<=14 mm”.
Turning to `COc1ccc(CON(Cc2ccc(OC(F)(F)F)cc2)c2ccccn2)cc1`, the Activity result in series [1], in series [3] and in series [4] was “Non-toxic” in each case. The “diameter of the inhibition zone (DIZ)” value in series [2] is “<=14 mm”.
On to `Cc1cccnc1N(O)[C@@H]1CC=C[C@H]1OC(C)C` (racemic), for which the Activity result in series [1], in series [3] and in series [4] was “Non-toxic” in each case. In addition, the “diameter of the inhibition zone (DIZ)” value in series [2] is on record as above 14 mm.
Regarding `CC(C)OC1C=C[C@@H](N(O)c2ccc(Br)cn2)C1` (mixture of isomers), the Activity result in series [1], in series [3] and in series [4] was “Non-toxic” in each case. Besides, in series [2], the “diameter of the inhibition zone (DIZ)” value is recorded as above 14 mm.
In the case of `CC(C)(C)O[C@@H]1C=CC[C@H]1N(O)c1ccc(Cl)cn1`, the Activity entry in series [1], in series [3] and in series [4] was “Non-toxic” each time. Further, in series [2], the “diameter of the inhibition zone (DIZ)” value was above 14 mm.
In the case of `C[C@H](NC(=O)OC(C)(C)C)C(=O)NO`, the Activity result in series [1], in series [3] and in series [4] was “Non-toxic” throughout. Further, the “diameter of the inhibition zone (DIZ)” value in series [2] is given as “<=14 mm”.
Regarding `O=Nc1ccc(Cl)cn1`, the Activity entry in series [1], in series [3] and in series [4] was “Non-toxic” throughout. Also, the “diameter of the inhibition zone (DIZ)” value in series [2] is recorded as “<=14 mm”.
As to `O=Nc1ncc(C(F)(F)F)cc1Cl`, the Activity result in series [1], in series [3] and in series [4] was “Non-toxic” in each case. The “diameter of the inhibition zone (DIZ)” value in series [2] is given as “<=14 mm”.
For the molecule `O=Nc1ccc(I)cn1`, the Activity result in series [1], in series [3] and in series [4] was “Non-toxic” throughout. Also, the “diameter of the inhibition zone (DIZ)” value in series [2] is reported as “<=14 mm”.
In the case of `Cc1cccc(N=O)n1`, the Activity result in series [1], in series [3] and in series [4] was “Non-toxic” in each case. The “diameter of the inhibition zone (DIZ)” value in series [2] is on record as “<=14 mm”.
Take `Brc1ccc(N2OC3C=CC2CC3)nc1` (racemic): the Activity result in series [1], in series [3] and in series [4] was “Non-toxic” throughout. Further, the “diameter of the inhibition zone (DIZ)” value in series [2] is listed as “<=14 mm”.
Regarding `Cc1nc(N=O)ccc1Br`, the Activity result in series [1], in series [3] and in series [4] was “Non-toxic” each time. Further, the “diameter of the inhibition zone (DIZ)” value in series [2] is “<=14 mm”.
With `CC(C)(C)OC(=O)N1OC2C=CC1C2` (racemic), the Activity result in series [1], in series [3] and in series [4] was “Non-toxic” throughout. In series [2], the “diameter of the inhibition zone (DIZ)” value is recorded as “<=14 mm”.
Turning to `Cc1cccnc1N=O`, the Activity result in series [1], in series [3] and in series [4] was “Non-toxic” throughout. In addition, in series [2], the “diameter of the inhibition zone (DIZ)” value is “<=14 mm”.
As for `O=Nc1ncc(Cl)cc1Cl`, the Activity entry in series [1], in series [3] and in series [4] was “Non-toxic” throughout. The “diameter of the inhibition zone (DIZ)” value in series [2] is on record as “<=14 mm”.
As to `O=C(Cc1ccccc1)NO` [PHENYLACETOHYDROXAMIC ACID], the Activity entry in series [1], in series [3] and in series [4] was “Non-toxic” throughout. The “diameter of the inhibition zone (DIZ)” value in series [2] is given as “<=14 mm”.
Take `COc1ccc(CON(Cc2ccccc2)Cc2ccccn2)cc1`: the Activity entry in series [1], in series [3] and in series [4] was “Non-toxic” in each case.
